An excerpt weighted towards active compounds, which were near 2.3% of everything screened.
TRPC6 inh: mouse TRPC6 channel inhibitors, primary screen, cell-based, HEK293, membrane potential dye. Short transient receptor potential channel 6 (Mus musculus), Q61143. ACh-evoked depolarization; stronger effect = lower value. B-score at 10 µM. 310,000 compounds, 1.1% hits. AID 2553, 2010;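 active means B-score under library mean minus 3 SD, initial fluorescence not abnormally high, positive integrated signal ratio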;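 further: B-score derived from integrated fluorescence ratio over the kinetic read; more negative B-score means stronger inhibition of depolarization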
TRPC4 act: activators of mouse TRPC4 channel, primary screen, Fluo4 calcium, HEK293 TRPC4beta/mu-opioid cells; 310,000 compounds, 0.49% hits; AID 2237, 2010; B-score at 10 µM; Fluo4 calcium fluorescence; stronger effect = higher value;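 active means B-score above 5 SD of library B-scores, and initial fluorescence ratio not above library mean plus 5 SD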;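 further: positive B-score marks a calcium rise read as TRPC4 activation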
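Material: TRPC4beta and mu-opioid receptor HEK293 stable cells | Incubation: 45 min room-temperature Fluo4 loading, 110 s read | Detection: Kinetic Fluo4 calcium fluorescence | Measure: Integrated baseline-normalised fluorescence ratio, converted to per-well B score | Benchmarks: Low control buffer alone, high control maximal DAMGO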
TRPC4 potent: positive allosteric modulators of TRPC4, primary screen, cell-based, mouse TRPC4beta, HEK293 mu-opioid, Fluo-4 calcium; Short transient receptor potential channel 4 (Mus musculus), Q9QUQ5; DAMGO EC20, Fluo-4 Ca2+ flux; stronger effect = higher value; B-score at 10 µM; 310,000 compounds, 0.42% hits; AID 2227, 2009;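 active means B-score of calcium response area above 5 SD of library B-scores, with initial fluorescence ratio within 5 SD of library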
TRPC4 inh: inhibitors of mouse TRPC4 channel, primary screen, Fluo4 calcium, HEK293 TRPC4beta/mu-opioid cells | Short transient receptor potential channel 4 (Mus musculus), Q9QUQ5 | DAMGO-evoked Fluo4 calcium flux; stronger effect = lower value | B-score at 10 µM | 300,000 compounds, 0.39% hits;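 active means B-score over 3 SD under the library average, no early fluorescence shift, positive overall ratio signal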
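Test system – stable TRPC4beta/mu-opioid receptor HEK293 cells · Probe or stimulus – DAMGO, a submaximal dose followed by a maximal one · Dosing – one concentration per compound · Signal – Fluo4 calcium fluorescence by kinetic imaging, 5 s 1 Hz baseline · Evaluation – per-well B score of integrated baseline-normalized Fluo4 ratio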
TRPC6 act: mouse TRPC6 channel activators, primary screen, cell-based, HEK293, membrane potential dye. B-score at 10 µM. 310,000 compounds, 0.13% hits. HEK293-TRPC6 membrane potential dye fluorescence; stronger effect = higher value;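 active means B-score of the integrated fluorescence ratio above library mean plus 3 SD, and starting fluorescence ratio within library mean plus 5 SD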;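 further: higher score means more depolarization so channel activation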
TRPC4 sel inh 2: mouse TRPC4 off-target activity of TRPC6 inhibitors, second screen | 920 compounds, 42% hits | AID 2776 | HEK293 TRPC4/MOR, membrane potential dye fluorescence; channel activated by saturating DAMGO dose | shares compounds with TRPC6 inh | inhibition, % at 10 µM;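 active means compounds whose fluorescence signal differed from control wells by over 3 SD, either direction, in both duplicate plates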
TRPC4 spec: mouse TRPC4 modulation by TRPC6 hits, confirmation, selectivity assay for TRPC6 inhibitor project, cell-based, HEK293 TRPC4/mu-opioid, membrane potential dye | shares compounds with TRPC6 inh | 920 compounds, 61% hits | membrane potential fluorescence | AID 2777, 2010 | activity change, negative = inhibition, % at 10 µM;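 active means rise or fall in signal beyond 3 SD of buffer-only wells in both replicate plates, either sign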;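 further: integrated kinetic ratio of fluorescence range over baseline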
HEK293 MPD ctr 2-1: nonspecific membrane potential effects, parental HEK293, confirmation, counter-screen for TRPC6 inhibitor project, cell-based, second counter screen | shares compounds with TRPC6 inh | parental HEK293 membrane potential dye fluorescence; maximal acetylcholine challenge after compound addition | signal change vs control, % at 10 µM | 920 compounds, 31% hits | AID 2779, 2010;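 active means membrane potential signal moving either way by over 3 SD of the maximum-effect control, in both duplicate plates, meaning non-specific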
HEK293 MPD ctr-1: membrane potential modulation in parental HEK293, confirmation, counter-screen for TRPC6 inhibitor project, cell-based | AID 2780, 2010 | membrane potential signal change, % at 10 µM | 920 compounds, 60% hits | parental HEK293 membrane potential dye fluorescence | shares compounds with TRPC6 inh;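 active means membrane potential signal shifting up or down by more than 3 SD of buffer-only wells, on both duplicate plates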
HEK293 MPD ctr-2: parental HEK293 membrane potential modulation, confirmation, counter-screen for TRPC6 modulator project, cell-based. membrane potential dye fluorescence. shares compounds with TRPC6 inh. membrane potential signal change, % at 10 µM. 2,400 compounds, 51% hits. AID 488924, 2010;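 active means membrane potential signal moves up or down beyond 5 SD from buffer-only wells, on both duplicate plates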
HEK293 MPD ctr 2-2: second counter-screen for TRPC6 modulators: effect in parental HEK293 cells; shares compounds with TRPC6 inh; membrane potential dye fluorescence; after compound, maximal acetylcholine stimulation; inhibition, % at 10 µM; 2,400 compounds, 14% hits;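 active means membrane potential signal drops by more than 5 SD from the mean control signal, in both duplicate plates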
TRPC4/MOR mod: TRPC4 modulation by TRPC6 hit compounds, confirmation, selectivity assay for TRPC6 modulator project, cell-based, HEK293 TRPC4/mu-opioid, membrane potential dye, mouse | shares compounds with TRPC6 inh | membrane potential fluorescence | percent change from control (negative = decrease, positive = increase), % at 10 µM | 2,400 compounds, 69% hits;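 active means membrane potential signal moved up or down beyond 5 SD of buffer control wells, in both duplicate plates, actives on both sides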
TRPC4 ctr inh 2: second selectivity test of TRPC6 modulators against mouse TRPC4; shares compounds with TRPC6 inh; HEK293 TRPC4/mu-opioid, membrane potential dye fluorescence; stimulated with maximal-effect DAMGO; inhibition, % at 10 µM; 2,400 compounds, 55% hits;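 active means drop in membrane potential signal beyond 5 SD of the control wells in both duplicate plates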;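 further: TRPC4 counter screen for TRPC6 hits run under conditions tuned for TRPC6 not TRPC4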
TRPC6 inh conf: mouse TRPC6 channel inhibitors, confirmation, HEK293 cells, membrane potential dye, duplicate; shares compounds with TRPC6 inh; ACh-evoked depolarization; inhibition, % at 10 µM; 3,300 compounds, 43% hits; AID 488960, 2010;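 active means fluorescence ratio falls more than 5 SD below the full-stimulation control mean, in both duplicate runs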;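 further: integrated fluorescence ratio of peak minus minimum over baseline after agonist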
Numbers stand for hits; i = inactive; nt = no result given.

SMILES | TRPC6 inh | TRPC4 act | TRPC4 potent | TRPC4 inh | TRPC6 act | TRPC4 sel inh 2 | TRPC4 spec | HEK293 MPD ctr 2-1 | HEK293 MPD ctr-1 | TRPC6 inh conf | others
O=C(NCC(=O)N(c1ccc2c(c1)OCCO2)C(C(=O)NC1CCCC1)c1ccco1)c1ccco1 (centres undefined) | -7.66 | i | i | i | i | i | 1.1% | i | 0.7% | 62.3%
CCN(CC)CCOC(=O)c1ccc(NC(=O)C2(c3ccccc3)CCCC2)cc1 | -5.21 | i | i | i | i | nt | nt | nt | nt | i | HEK293 MPD ctr-2=125.0%;HEK293 MPD ctr 2-2=i;TRPC4/MOR mod=15.5%;TRPC4 ctr inh 2=58.0%
COCCn1c(SCC(=O)N2CCC(C)CC2)nc2c([nH]c3ccccc32)c1=O | i | i | i | i | i | nt | nt | nt | nt | nt
COCCNc1c([N+](=O)[O-])c(=O)n(-c2ccccc2)c2ccccc12 | i | i | i | i | i | nt | nt | nt | nt | nt
CC1(C)C=C2C(=NN(c3ccccc3)C(N)=C2C#N)CO1 | i | i | i | i | i | nt | nt | nt | nt | nt
COc1cccc(OC)c1OCCCc1c(C)n[nH]c1C | i | i | i | i | i | nt | nt | nt | nt | nt
CCOC(=O)c1sc(=S)n(-c2ccc(OC)cc2)c1C | -6.3 | i | i | i | i | nt | nt | nt | nt | 52% | HEK293 MPD ctr-2=i;HEK293 MPD ctr 2-2=i;TRPC4/MOR mod=10%;TRPC4 ctr inh 2=i
CC(=O)C1=C(O)C(=O)N(c2ccc(O)cc2)C1c1cccc(F)c1 (centres undefined) | i | i | i | i | i | nt | nt | nt | nt | nt
COC(=O)c1ccc(CN2CCN(C3CCCC3)C(CCO)C2)cc1 (centres undefined) | -9.5 | i | i | i | i | i | 2.2% | 6.0% | 4.6% | 63%
COc1ccc(N2CCN(c3cc(C)c4cccc(C)c4n3)CC2)cc1 | i | i | i | i | i | nt | nt | nt | nt | nt
